Laboratory results reported in paper PMC11056977 (Journal of Medicinal Chemistry, 2024).
Ends that are not written are not given here.

Key:
BRD4 = assay: Immunoblotting of BRD4 protein; type: cell-based; settings: MCF7 cells, MZ1 1 μM, 24 h, compared with TAT-PiET-PROTAC 10 μM
[1] = tested on: MCF7 cell-derived xenografts; assay: MCF7 cell-derived xenograft mouse model; type: in vivo, BALB/c nude mice; settings: tumor samples, 25 mg/kg ip every 2 days
Procedure, shortened: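 Female BALB/c nude mice (4–6 weeks) implanted subcutaneously with 5 × 10^6 MCF7 cells in PBS, with estrogen (E2, 10–2 M) brushed on every 2 days. Randomized at ~50 mm3 tumor volume. Test peptide was given in normal saline, 25 mg/kg i.p., every 2 days. Tumor lysates (Tris-HCl pH 7.4, NaCl, EDTA, 1% Triton X-100) were immunoblotted after 10% SDS-PAGE.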

[2] = tested on: MDA-MB-231 cell-derived xenografts; assay: MDA-MB-231 cell-derived xenograft mouse model; type: in vivo, BALB/c nude mice; settings: tumor samples, 25 mg/kg ip every 2 days
Procedure, shortened: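 Female BALB/c nude mice (4–6 weeks) were implanted subcutaneously with 5 × 10^6 MDA-MB-231 cells in PBS and randomized at ~50 mm3. Peptide in normal saline was given at 25 mg/kg i.p. every 2 days. Tumours were analysed by RT-qPCR for c-Myc, N-myc and CCND1 (three biological repeats).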

[3] = tested on: c-Myc, N-myc, CCND1 expression in MCF7 cells; assay: RT-qPCR and immunoblotting of BRD4/JMJD6 target genes, MCF7 cells; type: cell-based; settings: 10 μM 6 h in cells; xenograft tumor samples; RT-qPCR
[4] = tested on: c-Myc, N-myc, CCND1 expression in MDA-MB-231 cells; assay: RT-qPCR and immunoblotting of BRD4/JMJD6 target genes, MDA-MB-231 cells; type: cell-based; settings: 10 μM 6 h in cells; xenograft tumor samples; RT-qPCR
[5] = tested on: tamoxifen-resistant MCF7 cells; assay: Cell proliferation and colony formation, tamoxifen-resistant MCF7; type: cell-based; settings: peptide inhibitors 10 μM, tamoxifen 3 μM, cell proliferation and colony formation assay
Procedure, shortened: (§1)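 Resistant lines (MCF7 in DMEM; T47D in RPMI-1640; 10% FBS, 37 °C, 5% CO2) given peptide inhibitor 10 μM and tamoxifen 3 μM, alone or combined. Proliferation: 2 × 10^3 cells/well for the days indicated, then tetrazolium (CellTiter 96 Aqueous One) reagent for 1 h at 37 °C and absorbance at 490 nm. Colonies: 1 × 10^3 cells/well for 2 weeks, crystal violet stain dissolved in 10% acetic acid, read at 590 nm.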

[6] = tested on: tamoxifen-resistant T47D cells; assay: Cell proliferation and colony formation, tamoxifen-resistant T47D; type: cell-based; settings: peptide inhibitors 10 μM, tamoxifen 3 μM, cell proliferation and colony formation assay
Procedure, shortened: as §1

Cc1ncsc1-c1ccc(CNC(=O)[C@@H]2C[C@@H](O)CN2C(=O)[C@@H](NC(=O)COCCOCCOCCNC(=O)C[C@@H]2N=C(c3ccc(Cl)cc3)c3c(sc(C)c3C)-n3c(C)nnc32)C(C)(C)C)cc1 [MZ1]
degradation of full-length BRD4 protein (BRD4): induced the degradation of full-length BRD4 protein as effectively as TAT-PiET-PROTAC (10 μM)

TAT-PiET-PROTAC: PROTAC-modified TAT-PiET: VHL ligand peptide joined by AHX to the C-terminus (YGRKKRRQRRRRNQKFKCGE; not fully specified (C-terminus))
c-Myc, N-myc, and CCND1 mRNA and protein levels in MCF7 cell-derived xenografts [1]: significant decrease | degradation of BRD4 and JMJD6 in MCF7 cell-derived xenografts ([1]; immunoblot): induced the degradation of BRD4 and JMJD6 in xenografts | c-Myc, N-myc, and CCND1 mRNA and protein levels in MDA-MB-231 cell-derived xenografts [2]: significant decrease | degradation of BRD4 and JMJD6 in MDA-MB-231 cell-derived xenografts ([2]; immunoblot): induced the degradation of BRD4 and JMJD6 in xenografts | mRNA levels of BRD4 or JMJD6, MCF7 (culture cells or xenografts) [3]: did not affect | mRNA levels of BRD4 or JMJD6, MDA-MB-231 (culture cells or xenografts) [4]: did not affect | resensitization of tamoxifen-resistant MCF7 cells to tamoxifen [5]: resensitized | sensitivity of tamoxifen-resistant T47D cells to tamoxifen [6]: became sensitive to tamoxifen

YGRKKRRQRRRRNQKFKCGE [TAT-PiET]
c-Myc, N-myc, and CCND1 mRNA and protein levels in MCF7 cell-derived xenografts [1]: significant decrease | c-Myc, N-myc, and CCND1 mRNA and protein levels in MDA-MB-231 cell-derived xenografts [2]: significant decrease | mRNA levels of BRD4 or JMJD6, MCF7 (culture cells or xenografts) [3]: did not affect | mRNA levels of BRD4 or JMJD6, MDA-MB-231 (culture cells or xenografts) [4]: did not affect | resensitization of tamoxifen-resistant MCF7 cells to tamoxifen [5]: resensitized | sensitivity of tamoxifen-resistant T47D cells to tamoxifen [6]: became sensitive to tamoxifen
